Compound activity (PubChem)
Sampled rows, rich in hits. Any-hit rate of the full collection: about 4.7%.
MC4R antag cAMP = antagonists of human melanocortin 4 receptor (MC4R); hit rate 0.48% among 360,000; MC4R-expressing cells, MTII-stimulated cAMP, LANCE TR-FRET; inhibition, % at 6.5 µM; P32245;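 active = inhibition above its plate's cutoff, the mean of tested wells on that plate plus 3 SD, cut at about 29% in these data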;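 also: 0% = Melanotan II alone and 100% = Melanotan II plus saturating MCL0020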
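Assay system: U2OS cells stably expressing human melanocortin 4 receptor (MC4R) / Dosing: 6.5 µM / Timing: compound 30 min, challenge 1 h, detection 1 h / Measured by: Eu-cAMP/anti-cAMP TR-FRET, emission 671 nm / Replicates: singlicate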
AHR activator = activates the human aryl hydrocarbon receptor; P35869; AID 2796; activation, % at 5 µM; AHR-responsive luciferase reporter cells, luminescence; hit rate 2.5% among 320,000; in the data active = activation above about 47%;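 also: 0% = vehicle wells and 100% = reference agonist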
GAA850 FXN act = frataxin GAA850 promoter activation | HEK293 lucGAA850 FXN promoter luciferase reporter, 24 h; percent of 10 µM SAHA response | activation, % at 6 µM | hit rate 0.56% among 360,000;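 active = activation above the average of all compounds screened plus 3 SD, cutoff fixed separately per campaign, cut at about 7.5% in these data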;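 also: 0% = DMSO wells and 100% = 10 µM SAHA wells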
m5-HT2A agonist = activates the mouse 5-HT2A serotonin receptor; CHO-K1 mHTR2A beta-arrestin complementation, luminescence; percent of 30 µM serotonin response; activation, % at 7.6 µM; hit rate 0.66% among 360,000;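 active = activation above a run cutoff, the mean activation of all tested compounds plus 3 SD, cut at about 14% in these data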;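 also: 0% = plate median of compound wells and 100% = 30 µM serotonin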
Target sequence (P35363 whole entry, looked up): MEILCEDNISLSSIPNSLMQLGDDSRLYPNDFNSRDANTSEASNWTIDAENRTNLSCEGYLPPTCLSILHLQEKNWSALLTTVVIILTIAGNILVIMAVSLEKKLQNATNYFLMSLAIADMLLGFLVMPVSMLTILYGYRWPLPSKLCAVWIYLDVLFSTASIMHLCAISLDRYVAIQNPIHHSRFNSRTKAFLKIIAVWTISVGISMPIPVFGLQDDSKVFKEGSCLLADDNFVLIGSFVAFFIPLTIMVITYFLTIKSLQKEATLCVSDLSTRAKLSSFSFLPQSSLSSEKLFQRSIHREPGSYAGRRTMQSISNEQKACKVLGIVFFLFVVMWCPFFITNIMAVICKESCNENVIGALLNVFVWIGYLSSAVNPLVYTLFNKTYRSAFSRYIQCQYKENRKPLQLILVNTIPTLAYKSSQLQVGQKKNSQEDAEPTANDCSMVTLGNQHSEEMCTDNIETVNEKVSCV
MC4R barr agon = activates human MC4R beta-arrestin recruitment; P32245; U2OS MC4R beta-arrestin complementation, luminescence; percent of melanotan II response, DMSO zero; hit rate 0.98% among 360,000; activation, % at 8.9 µM; AID 540308;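 active = activation above a per-plate cutoff, the mean activation of sample wells on that plate plus 3 SD, cut at about 8% in these data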
The depositor's hits bear a star.

CCCCNC(=O)c1nc(C2CCN(S(=O)(=O)c3ccc(S(C)(=O)=O)cc3)CC2)oc1-c1ccccc1 was read as m5-HT2A agonist 0.9.
`COc1cc2ccccc2cc1C(=O)Nc1cccnc1` gave MC4R antag cAMP 7.5, AHR activator 77.2*, GAA850 FXN act 7.0, m5-HT2A agonist -7.0 and MC4R barr agon -0.8.
`COc1ccc(-c2cc3c(=O)n(CC(=O)N4CCCCC4)ncn3n2)cc1` gave MC4R antag cAMP 4.9, AHR activator -1.0, GAA850 FXN act 1.6, m5-HT2A agonist -2.2 and MC4R barr agon -0.5.
O=C(Nc1cccc(-c2cccc(F)c2)c1)C1CCN(C2CCOCC2)CC1 was read as MC4R antag cAMP 0.2, AHR activator 3.6, GAA850 FXN act 2.8, m5-HT2A agonist -5.5 and MC4R barr agon -2.3.
COc1ccccc1N=Nc1ccc(O)c2ncccc12 was read as MC4R antag cAMP 4.4, AHR activator 50.8*, GAA850 FXN act 1.1, m5-HT2A agonist -19.9 and MC4R barr agon -5.3.
For CNC(C)C#Cc1ccc2oc3cccc(OC)c3c(=O)c2c1 (centres undefined) the results were MC4R antag cAMP -2.0, AHR activator -5.5, GAA850 FXN act 7.8*, m5-HT2A agonist -2.8 and MC4R barr agon 0.6.
`CCCc1nc2ccccc2c(=O)n1/N=C/c1c(C)[nH]n(-c2ccc(C)cc2)c1=O` gave MC4R antag cAMP -5.8, AHR activator 58.5*, GAA850 FXN act 1.7, m5-HT2A agonist -1.5 and MC4R barr agon -2.4.
For C/C(=N\NC(=O)CNc1cccc(C(F)(F)F)c1)c1cccc(Br)c1 the results were MC4R antag cAMP 2.8, AHR activator 75.2*, GAA850 FXN act 0.8, m5-HT2A agonist 1.9 and MC4R barr agon -1.1.
`O=C(CCC(=O)N1CCN(Cc2ccc(F)cc2)CC1)Nc1nnc(C(F)(F)F)s1` gave MC4R antag cAMP -3.1, AHR activator 3.9, GAA850 FXN act -0.2, m5-HT2A agonist 5.5 and MC4R barr agon 1.1.
For Cc1ccccc1Nc1nnc(SCc2cc(=O)n3ccsc3n2)s1 the results were MC4R antag cAMP 8.9, AHR activator 5.9, GAA850 FXN act 4.6, m5-HT2A agonist 5.1 and MC4R barr agon -2.5.
Screening CC(NC(=O)Nc1ccc2c(c1)OCO2)C1CCCO1 (centres undefined) returned MC4R antag cAMP 3.3, AHR activator 65.6*, GAA850 FXN act 0.6, m5-HT2A agonist 1.5 and MC4R barr agon -2.7.
Screening C=CCc1cccc(/C=N/NC(=O)CNc2ccccc2OC)c1O returned MC4R antag cAMP -2.2, AHR activator 61.2*, GAA850 FXN act 2.3, m5-HT2A agonist -4.0 and MC4R barr agon 3.0.
Screening Cn1c(=S)[nH]c2sc3c(c2c1=O)CCC(C(C)(C)C)C3 (centres undefined) returned MC4R antag cAMP 0.0, AHR activator 3.1, GAA850 FXN act 5.3, m5-HT2A agonist -0.2 and MC4R barr agon -2.4.
For COc1ccccc1-c1noc(-c2ccccc2C(=O)Nc2ccccc2)n1 the results were MC4R antag cAMP -0.5, AHR activator 47.1*, GAA850 FXN act 2.5, m5-HT2A agonist -1.1 and MC4R barr agon 3.5.
`COc1ccc(/C=N/Nc2cc(C)nc(N3CCOCC3)n2)cc1OC` gave MC4R antag cAMP -5.1, AHR activator 49.9*, GAA850 FXN act 2.0, m5-HT2A agonist -3.4 and MC4R barr agon -1.8.
`Oc1oc(-c2ccccc2)nc1C=Nc1ccccc1` gave MC4R antag cAMP -4.2, AHR activator 5.0, GAA850 FXN act 6.3, m5-HT2A agonist 0.1 and MC4R barr agon -0.2.
O=C(Nc1ccccc1Cl)c1cc(C2CCCCN2C(=O)c2cccs2)on1 (centres undefined) was read as MC4R antag cAMP 20.1, GAA850 FXN act -0.9, m5-HT2A agonist -5.6 and MC4R barr agon 0.8.
Screening Cc1ccc(C(CC(=O)O)NC(=O)c2ccc(S(=O)(=O)N3CC(C)OC(C)C3)cc2)cc1 (centres undefined) returned MC4R antag cAMP -5.5, AHR activator -2.3, GAA850 FXN act 0.1, m5-HT2A agonist 4.2 and MC4R barr agon -2.5.
CN(CCN(C)C(=O)c1[nH]cnc1C(=O)Nc1ccccc1)C(=O)c1[nH]cnc1C(=O)Nc1ccccc1 was read as MC4R antag cAMP -1.4, AHR activator 47.4*, GAA850 FXN act 1.4, m5-HT2A agonist -1.1 and MC4R barr agon 0.8.
CNc1ccccc(-c2ccc3ccccc3n2)c1=O was read as MC4R antag cAMP 3.6, AHR activator 49.9*, GAA850 FXN act 2.4, m5-HT2A agonist -2.5 and MC4R barr agon -2.8.
CCn1c(=S)sc2c(=O)n(CC(=O)Nc3ccccc3)c(C)nc21 was read as MC4R antag cAMP -4.1, AHR activator -3.2, GAA850 FXN act -1.5, m5-HT2A agonist -1.4 and MC4R barr agon 1.7.
CC(=O)c1c(NC(=O)c2ccccc2)[nH]c(-c2ccccc2)nc1=S was read as MC4R antag cAMP 11.3, AHR activator 16.3, GAA850 FXN act 3.3, m5-HT2A agonist -3.4 and MC4R barr agon -1.6.
Screening CCCn1c(SCC(=O)c2c(C)[nH]c(C)c2C(=O)OCC)nc2ccccc21 returned MC4R antag cAMP 5.6, AHR activator 25.7, GAA850 FXN act -1.0, m5-HT2A agonist -2.6 and MC4R barr agon -1.9.
`O=C1C=CC(=Nc2ccc(F)cc2)O1` gave MC4R antag cAMP 5.1, GAA850 FXN act -1.7, m5-HT2A agonist -5.4 and MC4R barr agon -2.2.
`CS(=O)(=O)c1ccc(C(=O)OCc2nnc(-c3ccc(Cl)cc3)o2)cc1[N+](=O)[O-]` gave MC4R antag cAMP 2.5, AHR activator 2.9, GAA850 FXN act 13.8*, m5-HT2A agonist -0.5 and MC4R barr agon -1.8.
Screening COCc1cc(CN2CCCC(C(=O)Nc3ccc(-c4ccco4)cc3)C2)ccc1OC (centres undefined) returned MC4R antag cAMP -9.9, AHR activator -3.7, GAA850 FXN act 0.1, m5-HT2A agonist -16.5 and MC4R barr agon -3.4.
O=C(COc1cccc2c1CCNC2=O)Nc1cccc(F)c1 was read as MC4R antag cAMP 2.2, AHR activator 49.1*, GAA850 FXN act -0.3, m5-HT2A agonist 4.6 and MC4R barr agon -1.1.
For O=C(Nc1cc2nn(-c3ccccc3)nc2cc1Cl)c1ccco1 the results were MC4R antag cAMP 4.4, AHR activator 47.3*, GAA850 FXN act 5.9, m5-HT2A agonist 0.5 and MC4R barr agon 2.2.
Nc1[nH]c(C(=O)c2ccccc2)c(-c2cccc3ccccc23)c1C(=O)NCc1ccccc1 was read as m5-HT2A agonist 2.5.
`Cn1c(CNC2CCCCC2)nc2ccccc21` gave MC4R antag cAMP -4.4, AHR activator 18.9, GAA850 FXN act 0.5, m5-HT2A agonist -6.1 and MC4R barr agon -2.1.
Screening CC(C)Oc1ccc(CNC(=O)CC(c2ccccc2)c2cc(Cl)ccc2O)cc1 (centres undefined) returned MC4R antag cAMP 9.8, AHR activator -1.3, GAA850 FXN act -10.9, m5-HT2A agonist 3.1 and MC4R barr agon 9.3*.
